Experimental data reported in ChEMBL document CHEMBL1136766, “Design, synthesis, and biological evaluation of new inhibitors of the endocannabinoid uptake: comparison with effects on fatty acid amidohydrolase” (J Med Chem, 2003).
pIC50, pKi: −log10 of the molar value.

Tests used:
[1] = target: Transient receptor potential cation channel subfamily V member 1 (Rattus norvegicus, UniProt O35433); experiment: Binding affinity against vanilloid receptor 1 (VR1) using [3H]RTX in rat spinal cord membranes; format: cell membranes, Membrane
Procedure, shortened: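 Rat spinal cord membranes (about 1 mg/mL protein) in HEPES/sucrose buffer pH 7.4 with 0.25 mg/mL BSA. Incubated 60 min at 37 °C with 25 pM [3H]RTX plus competitor; nonspecific binding defined with 1 µM RTX. Stopped on ice, α1-acid glycoprotein added, membranes pelleted and counted. Ki by Cheng-Prusoff. Two to four experiments in triplicate.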

[2] = target: T1, Fatty-acid amide hydrolase 1 (Rattus norvegicus) (UniProt P97612); experiment: Maximum Inhibition of fatty acid amide hydrolase (FAAH) was determined using rat brain homogenates at 100 uM
T1 sequence (whole entry): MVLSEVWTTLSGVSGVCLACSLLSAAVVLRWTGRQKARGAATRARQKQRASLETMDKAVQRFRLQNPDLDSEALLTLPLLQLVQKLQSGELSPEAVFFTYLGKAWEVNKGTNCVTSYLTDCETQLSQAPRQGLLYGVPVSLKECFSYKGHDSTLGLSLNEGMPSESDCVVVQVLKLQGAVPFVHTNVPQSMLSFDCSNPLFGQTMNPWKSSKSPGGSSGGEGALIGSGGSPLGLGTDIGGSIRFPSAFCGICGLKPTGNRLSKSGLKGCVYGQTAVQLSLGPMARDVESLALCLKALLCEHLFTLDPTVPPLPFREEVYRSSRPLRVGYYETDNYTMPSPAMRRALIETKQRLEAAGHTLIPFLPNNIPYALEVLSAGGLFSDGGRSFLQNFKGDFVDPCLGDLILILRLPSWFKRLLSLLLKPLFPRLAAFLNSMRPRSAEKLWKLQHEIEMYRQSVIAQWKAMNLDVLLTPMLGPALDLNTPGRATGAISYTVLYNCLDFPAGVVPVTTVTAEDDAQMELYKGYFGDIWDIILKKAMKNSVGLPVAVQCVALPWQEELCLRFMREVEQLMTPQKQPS
Procedure, shortened: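 Rat brain (minus cerebellum) homogenate in 10 mM Tris-HCl, 1 mM EDTA, pH 7.6, incubated 10 min at 37 °C with test agent or ethanol carrier. Substrate: 2 µM final anandamide with trace [3H]anandamide (ethanolamine label), 1% fatty acid free BSA. Stopped on ice plus chloroform/methanol. Aqueous-phase [3H]ethanolamine counted by scintillation. Inhibition read at 100 µM where IC50 fit failed.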

[3] = species: Homo sapiens; experiment: Maximum Inhibition of anandamide transport(ANT) was determined against human lymphoma U937 cell at a dose of 50 uM; format: functional, U-937
Procedure, shortened: (§1)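 U937 cells (10^6/mL, RPMI 1640) preincubated 10 min at 37 °C with inhibitor, highest concentration tested 50 µM. Then [3H]anandamide 0.45 nM plus cold anandamide (100 nM final) added for 7 min. Stopped by GF/C filtration and washed with Krebs-HEPES; radioactivity counted. Nonspecific uptake measured at 4 °C. IC50 by curve fit; maximum inhibition is the % inhibition at 50 µM.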

[4] = target: Cannabinoid receptor 1 (Rattus norvegicus, UniProt P20272); experiment: Binding affinity against G protein coupled Cannabinoid receptor 1 using [3H]WIN-55212-2 in rat cerebellum membranes; format: cell membranes, Membrane
Procedure, shortened: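 Rat cerebellum membranes washed in 50 mM Tris-HCl pH 7.4, resuspended at about 2 mg/mL protein. Incubated 90 min at 30 °C with 0.5 nM [3H]WIN55212-2 plus competitor in Tris/EDTA/MgCl2/5 mg/mL BSA buffer. Nonspecific binding defined with 10 µM SR141716A. Bound ligand separated by GF/C filtration and counted by scintillation. IC50 from curve fit, Ki by Cheng-Prusoff. Two to four experiments in triplicate.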

[5] = target: Cannabinoid receptor 2 (Homo sapiens, UniProt P34972); experiment: Binding affinity against G protein coupled human Cannabinoid receptor 2 using [3H]CP-55940 in HEK293 EBNA transfected cells; format: cell-based
Procedure, shortened: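 Incubated 90 min at 30 °C with 0.3 nM [3H]CP55940 plus competitor. Filtered and counted by scintillation. IC50 from curve fit, Ki by Cheng-Prusoff. Two to four experiments in triplicate.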

[6] = target: T2, Fatty-acid amide hydrolase 1 (Rattus norvegicus, UniProt P97612); experiment: Inhibition of fatty acid amide hydrolase (FAAH) was determined using rat brain homogenates as the enzyme source and [3H]anandamide as substrate; format: tissue-based
T2 sequence (P97612 whole entry): T1 sequence (whole entry)
Procedure, shortened: (§2)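 Rat brain homogenate without cerebellum, in 10 mM Tris-HCl/1 mM EDTA pH 7.6, incubated 10 min at 37 °C with compound (ethanol carrier). Substrate: anandamide 2 µM final with trace [3H]anandamide labelled in the ethanolamine, plus BSA. Stopped on ice with chloroform/methanol; [3H]ethanolamine in the aqueous phase counted. Eight concentrations from 0.5 to 100 µM, at least three experiments.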

[7] = target: T1, Fatty-acid amide hydrolase 1 (Rattus norvegicus); experiment: Inhibition of fatty acid amide hydrolase (FAAH) in rat brain homogenates; format: tissue-based; procedure, shortened: as §2
[8] = species: Homo sapiens; experiment: Inhibition of [3H]anandamide transport(ANT) in human lymphoma U937 cell; format: functional; details: U-937; procedure, shortened: as §1

Sequence of Cannabinoid receptor 2 (P34972 whole entry): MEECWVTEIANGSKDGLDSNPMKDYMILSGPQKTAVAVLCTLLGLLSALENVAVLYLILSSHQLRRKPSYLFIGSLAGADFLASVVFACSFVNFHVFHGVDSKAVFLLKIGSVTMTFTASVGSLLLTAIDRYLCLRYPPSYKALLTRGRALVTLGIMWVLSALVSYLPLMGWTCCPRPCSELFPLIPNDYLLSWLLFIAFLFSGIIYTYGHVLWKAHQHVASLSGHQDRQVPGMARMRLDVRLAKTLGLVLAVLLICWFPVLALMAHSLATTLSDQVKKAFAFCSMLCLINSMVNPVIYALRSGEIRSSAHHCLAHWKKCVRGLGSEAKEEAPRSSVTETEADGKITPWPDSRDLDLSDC
Sequence of Cannabinoid receptor 1 (P20272 whole entry): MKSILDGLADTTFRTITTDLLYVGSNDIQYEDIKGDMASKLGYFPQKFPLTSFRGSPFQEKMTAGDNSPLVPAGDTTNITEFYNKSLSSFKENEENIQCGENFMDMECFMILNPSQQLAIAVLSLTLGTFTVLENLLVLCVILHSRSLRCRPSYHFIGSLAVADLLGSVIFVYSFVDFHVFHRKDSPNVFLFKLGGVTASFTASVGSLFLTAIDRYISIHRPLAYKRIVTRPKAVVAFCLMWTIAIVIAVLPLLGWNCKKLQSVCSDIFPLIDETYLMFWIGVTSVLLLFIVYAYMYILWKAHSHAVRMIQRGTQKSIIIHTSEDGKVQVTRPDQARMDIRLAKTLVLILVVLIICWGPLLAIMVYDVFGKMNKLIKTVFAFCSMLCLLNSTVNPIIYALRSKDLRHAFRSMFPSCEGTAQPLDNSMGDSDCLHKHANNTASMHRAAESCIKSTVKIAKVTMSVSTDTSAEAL
Sequence of Transient receptor potential cation channel subfamily V member 1 (O35433 whole entry): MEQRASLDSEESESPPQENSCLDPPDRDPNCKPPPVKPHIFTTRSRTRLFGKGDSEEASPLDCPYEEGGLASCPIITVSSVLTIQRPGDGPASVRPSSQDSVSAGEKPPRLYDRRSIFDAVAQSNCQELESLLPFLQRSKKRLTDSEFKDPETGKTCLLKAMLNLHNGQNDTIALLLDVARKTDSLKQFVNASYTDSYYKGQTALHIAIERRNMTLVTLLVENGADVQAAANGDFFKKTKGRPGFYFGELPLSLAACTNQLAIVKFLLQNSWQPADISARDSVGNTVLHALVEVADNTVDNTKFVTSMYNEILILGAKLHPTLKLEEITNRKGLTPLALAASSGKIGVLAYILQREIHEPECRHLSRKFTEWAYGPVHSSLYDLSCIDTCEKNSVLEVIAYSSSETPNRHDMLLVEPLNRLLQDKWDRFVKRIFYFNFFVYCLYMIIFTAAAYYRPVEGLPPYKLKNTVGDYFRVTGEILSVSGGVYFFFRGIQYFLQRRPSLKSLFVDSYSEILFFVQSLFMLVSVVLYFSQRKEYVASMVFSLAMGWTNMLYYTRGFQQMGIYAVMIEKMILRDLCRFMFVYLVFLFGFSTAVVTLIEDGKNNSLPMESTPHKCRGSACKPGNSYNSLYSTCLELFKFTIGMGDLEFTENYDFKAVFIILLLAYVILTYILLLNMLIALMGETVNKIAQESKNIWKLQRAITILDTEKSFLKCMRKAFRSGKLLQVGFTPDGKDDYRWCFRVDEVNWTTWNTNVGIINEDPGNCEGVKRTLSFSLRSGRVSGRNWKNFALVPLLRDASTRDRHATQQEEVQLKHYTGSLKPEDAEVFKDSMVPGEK

Row | Compound | pKi [1] | Max inhibition [2] [%] | Max inhibition [3] [%] | pKi [4] | pKi [5] | pIC50 [6] | Max inhibition [7] [%] | pIC50 [8]
1 | CCCCC/C=C\C/C=C\C/C=C\C/C=C\CCCC(=O)OC(C)c1ccco1 (centres undefined) | < 5.30 | 45 | 70 | < 6.00 | < 6.00 | < 3.92 |  | 
2 | CCCCC/C=C\C/C=C\C/C=C\C/C=C\CCCC(=O)NCc1ccsc1 | < 5.30 |  | >85 | < 6.00 | < 6.00 | 4.92 | 76 | 5.30
3 | CCCCC/C=C\C/C=C\C/C=C\C/C=C\CCCC(=O)NCCc1ccoc1 | < 5.30 |  | >85 | < 6.00 | 6.40 |  |  | 5.48
4 | CCCCC/C=C\C/C=C\C/C=C\C/C=C\CCCC(=O)OCc1ccoc1 |  |  | >85 | < 5.30 | < 5.30 | 3.99 | 100 | 
5 | CCCCC/C=C\C/C=C\C/C=C\C/C=C\CCCC(=O)SCc1ccco1 | < 5.30 |  | >85 | < 5.30 | < 5.30 | < 3.92 | 36 | 5.05
6 | CCCCC/C=C\C/C=C\C/C=C\C/C=C\CCCC(=O)Nc1ccc(O)cc1 |  |  | >85 |  |  | 5.43 | 100 | 
7 | CCCCC/C=C\C/C=C\C/C=C\C/C=C\CCCC(=O)NCCc1ccsc1 | > 5.30 |  | 60 | < 6.00 | < 6.00 |  |  | 5.89
8 | CCCCC/C=C\C/C=C\C/C=C\C/C=C\CCCC(=O)OCc1cccs1 |  |  |  | < 5.30 | < 5.30 | 4.92 | 80 | 
9 | CCCCC/C=C\C/C=C\C/C=C\C/C=C\CCCC(=O)OCC1CCOC1 (centres undefined) |  |  | >85 | < 5.30 | < 5.00 | 3.95 | 100 | 
10 | CCCCC/C=C\C/C=C\C/C=C\C/C=C\CCCC(=O)NCc1ccoc1 |  |  | >85 | 5.33 |  | 4.52 | 100 | 
11 | CCCCC/C=C\C/C=C\C/C=C\C/C=C\CCCC(=O)NCc1cccs1 |  |  | >85 |  | < 5.00 | 3.95 | 100 | 
12 | CCCCC/C=C\C/C=C\C/C=C\C/C=C\CCCC(=O)N(Cc1cccs1)Cc1cccs1 | < 5.30 |  | >85 | < 6.00 | < 6.00 |  |  | 4.80
13 | CCCCC/C=C\C/C=C\C/C=C\C/C=C\CCCC(=O)NCC1CCCO1 (centres undefined) |  |  | >85 | < 5.30 | < 5.30 | 4.36 | 47 | 
14 | CCCCC/C=C\C/C=C\C/C=C\C/C=C\CCCCNCc1ccoc1 | < 5.30 |  | >85 | < 6.00 | < 6.00 | 4.54 | 57 | 
15 | CCCCC/C=C\C/C=C\C/C=C\C/C=C\CCCC(=O)OCCc1cccs1 | < 5.30 |  | >85 | < 6.00 | < 5.30 | 4.62 | 68 | 4.92
16 | CCCCC/C=C\C/C=C\C/C=C\C/C=C\CCCC(=O)NCCc1cccs1 | < 5.30 |  | >85 | 5.52 | < 6.00 | 3.99 | 100 | 4.72
17 | CCCCC/C=C\C/C=C\C/C=C\C/C=C\CCCC(=O)OCc1ccsc1 |  |  | >85 | < 5.30 | < 5.30 | 4.08 | 100 | 
18 | CCCCC/C=C\C/C=C\C/C=C\C/C=C\CCCC(=O)OCCc1ccsc1 | < 5.30 |  | 75 | < 6.00 | < 5.30 | 4.55 | 100 | 4.59
19 | CCCCC/C=C\C/C=C\C/C=C\C/C=C\CCCC(=O)NCc1ccco1 |  |  | >85 | < 5.30 | < 5.30 | 4.47 | 100 | 
20 | CCCCC/C=C\C/C=C\C/C=C\C/C=C\CCCC(=O)NC(C)Cc1ccsc1 (centres undefined) | > 5.30 |  | 78 | < 6.00 | < 6.00 | < 3.92 | 37 | 4.68
21 | CCCCC/C=C\C/C=C\C/C=C\C/C=C\CCCC(=O)NCc1cccn1C |  |  | >85 |  |  |  |  | 
22 | CCCCC/C=C\C/C=C\C/C=C\C/C=C\CCCC(=O)OCc1ccco1 |  |  | >85 | < 5.30 | < 5.30 | 4.28 | 100 | 
23 | CCCCC/C=C\C/C=C\C/C=C\C/C=C\CCCC(=O)NC(C)Cc1cccs1 (centres undefined) | > 5.30 |  | 66 | < 6.00 | < 6.00 | 4.82 | 36 | 4.66
24 | CCCCC/C=C\C/C=C\C/C=C\C/C=C\CCCC(=O)OCC1CCCO1 (centres undefined) |  |  | >85 | < 5.30 | < 5.30 | < 3.92 | 23 | 
25 | CCCCC/C=C\C/C=C\C/C=C\C/C=C\CCCC(=O)NC(C)c1ccco1 (centres undefined) | < 5.30 |  | >85 | < 5.30 | < 5.30 | 4.44 | 75 | 4.68
